Source: ChEMBL document CHEMBL4402603, “Structure-Activity Relationship of SPOP Inhibitors against Kidney Cancer” (J Med Chem, 2020)
Calls of active or inactive are those of the source. The calls are words filed in the database; no cut-off is given here.

Columns and labels:
[1] = target: Speckle-type POZ protein (Homo sapiens) (UniProt O43791); experiment: Binding affinity to recombinant N-terminal GST/His-tagged MATH binding domain SPOP (unknown origin) expressed in Escherichia coli BL21 (DE3) assessed as change in melting temperature at 10 fold compound incubated for 15 mins by nano differential scanning fluorimetry (reference value: -1.7 degreeC)
Chain of Speckle-type POZ protein (Homo sapiens) (O43791 whole entry, the tested form may be a part): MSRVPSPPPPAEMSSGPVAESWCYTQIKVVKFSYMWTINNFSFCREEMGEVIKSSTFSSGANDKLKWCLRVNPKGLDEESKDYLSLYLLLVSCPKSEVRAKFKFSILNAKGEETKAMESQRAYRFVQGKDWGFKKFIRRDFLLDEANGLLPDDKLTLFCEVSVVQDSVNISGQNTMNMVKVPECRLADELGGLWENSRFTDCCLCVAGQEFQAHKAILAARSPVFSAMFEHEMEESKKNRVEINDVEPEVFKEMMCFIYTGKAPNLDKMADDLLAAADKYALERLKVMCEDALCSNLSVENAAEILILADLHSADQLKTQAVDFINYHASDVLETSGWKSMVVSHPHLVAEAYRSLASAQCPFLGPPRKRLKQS

A498 [2] = experiment: Antiproliferative activity against human A498 cells assessed as reduction in cell viability at 30 uM incubated for 72 hrs by MTT assay relative to control; format: functional; conditions: A498, 72 h
In short: (§1)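 MTT read-out. Cells seeded at 1,000-2,200/well, grown 12 hr at 37 °C, then compound added for 72 hr. MTT for 4 hr, formazan dissolved in DMSO, absorbance at 490 nm. Untreated-cell OD taken as 100% proliferation; inhibition reported at 30 μM.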

OS-RC-2 [3] = experiment: Antiproliferative activity against human OS-RC2 cells assessed as reduction in cell viability at 30 uM incubated for 72 hrs by MTT assay relative to control; format: functional; conditions: OS-RC-2, 72 h; in short: as §1
A498 [4] = experiment: Antiproliferative activity against human A498 cells assessed as reduction in cell viability incubated for 72 hrs by MTT assay; format: functional, cell-based; conditions: A498, 72 h
In short: (§2)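 MTT read-out. Cells seeded at 1,000-2,200/well, grown 12 hr at 37 °C before compound, then exposed 72 hr. MTT for 4 hr, formazan dissolved in DMSO, A490 read. Untreated cells = 100% proliferation. IC50 quantitated; mean ± SD, n = 3.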

OS-RC-2 [5] = experiment: Antiproliferative activity against human OS-RC2 cells assessed as reduction in cell viability incubated for 72 hrs by MTT assay; format: functional, cell-based; conditions: OS-RC-2, 72 h; in short: as §2
[6] = Solubility of compound in cell culture medium in presence of 0.2 % DMSO; format: physicochemical
In short: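 Solubility determined in cell culture medium containing 0.2% DMSO.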

A498 [7] = experiment: Inhibition of colony formation in human A498 cells at 1 to 5 uM incubated for 12 days by crystal violet dye based assay; format: functional, cell-based
In short: (§3)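 Cells seeded at 1,000/well, grown 12 days at 37 °C, 5% CO2, medium renewed every 3 days. Fixed with 10% acetic acid/10% methanol for 15 min, stained with 1% crystal violet for 10 min.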

OS-RC-2 [8] = experiment: Inhibition of colony formation in human OS-RC2 cells at 1 to 5 uM incubated for 12 days by crystal violet dye based assay; format: functional, cell-based; in short: as §3
[9] = target: Speckle-type POZ protein (Homo sapiens) (UniProt O43791); experiment: Binding affinity to recombinant N-terminal GST/His-tagged MATH binding domain SPOP (unknown origin) expressed in Escherichia coli BL21 (DE3) assessed as change in melting temperature at 20 fold compound incubated for 15 mins by nano differential scanning fluorimetry (reference value: -3.8 degreeC)
[10] = target: Speckle-type POZ protein (Homo sapiens) (UniProt O43791); experiment: Binding affinity to recombinant N-terminal GST/His-tagged SPOP (unknown origin) MATH binding domain expressed in Escherichia coli BL21 (DE3) assessed as change in melting temperature at 5 fold compound by SYPRO Orange dye based differential scanning fluorimetry (reference value: -1.7 degreeC)
[11] = target: Speckle-type POZ protein (Homo sapiens) (UniProt O43791); experiment: Inhibition of SPOP signalling in human OS-RC2 cells assessed as accumulation of PTEN at 5 to 15 uM incubated for 12 hrs by Western blot analysis; format: cell-based
[12] = target: Speckle-type POZ protein (Homo sapiens) (UniProt O43791); experiment: Binding affinity to recombinant N-terminal GST/His-tagged SPOP (unknown origin) MATH binding domain expressed in Escherichia coli BL21 (DE3) assessed as change in melting temperature at 1 fold compound by SYPRO Orange dye based differential scanning fluorimetry (reference value: -1.7 degreeC)
[13] = target: Speckle-type POZ protein (Homo sapiens) (UniProt O43791); experiment: Binding affinity to recombinant N-terminal GST/His-tagged SPOP (unknown origin) MATH binding domain expressed in Escherichia coli BL21 (DE3) assessed as change in melting temperature at 10 fold compound by SYPRO Orange dye based differential scanning fluorimetry (reference value: -1.7 degreeC)

ΔTm [1] [°C] | solubility [6] [µM] | ΔTm [9] [°C] | ΔTm [10] [°C] | inhibition [11] | ΔTm [12] [°C] | ΔTm [13] [°C] | SMILES | inhibition at 30 µM (A498 [2]) [%] | inhibition at 30 µM (OS-RC-2 [3]) [%] | IC50 (A498 [4]) [µM] | IC50 (OS-RC-2 [5]) [µM] | inhibition (A498 [7]) | inhibition (OS-RC-2 [8])
2.3 | 5 to 10 | 3.5 | 1.3 | – | – | – | Cc1cccn2c(=O)c3cc(C(=O)NCCCN4CCOCC4)c(=N)n(CCc4ccc(Br)cc4)c3nc12 | 89 | 96 | 3 | 5 | Active | Active
2.8 | 30 to 45 | 4 | 3 | – | – | – | Cc1cccn2c(=O)c3cc(C(=O)NCCCN4CCOCC4)c(=N)n(CCc4ccccc4)c3nc12 | 88 | 90 | 2.7 | 5.8 | Active | Active
2.7 | – | 2.7 | – | Active | – | – | Cc1cccn2c(=O)c3cc(C(=O)NC4CCCCC4)c(=N)n(CCc4cccs4)c3nc12 | 90 | 90 | 6.3 | 5.9 | – | –
3.2 | – | 5.1 | – | Active | – | – | Cc1cccn2c(=O)c3cc(C(=O)NCCCN4CCOCC4)c(=N)n(CCc4cccs4)c3nc12 | 90 | 82 | 2.6 | 7.6 | – | –
3.7 | – | 5.3 | 4 | Active | – | – | Cc1cccn2c(=O)c3cc(C(=O)NCCCN4CCOCC4)c(=N)n(CCc4cccc(F)c4)c3nc12 | 89 | 92 | 2.4 | 4.6 | – | –
2.5 | – | 2.9 | 2 | – | – | – | Cc1cccn2c(=O)c3cc(C(=O)NCCCN4CCOCC4)c(=N)n(CCc4ccc(F)cc4)c3nc12 | 90 | 88 | 3.1 | 6.6 | – | –
0 | – | 0.2 | 0.3 | – | 0 | 0.3 | Cc1cccn2c(=O)c3cc(C(=O)NCc4cccnc4)c(=N)n(CCCN4CCOCC4)c3nc12 | – | – | > 50 | > 50 | – | –
– | 2.5 to 5 | – | – | Active | – | – | COc1ccc(CCNC(=O)c2cc3c(=O)n4cccc(C)c4nc3n(CCc3cccs3)c2=N)cc1 | 87 | 75 | 2.8 | 4.2 | Active | Active
